Tests used:
Assay type in all cases: cell-based
[1] = tested on: THESCs uterus (immortalized fibroblast) cells; assay: XTT cell viability assay, THESCs uterus; conditions: 1 μM, 72 h, 37 °C, triplicates in 96-well plates
Procedure, shortened: (§1)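 Cells were grown in DMEM with 10% FCS and penicillin/streptomycin, then seeded at 3×10^3 per well in 96-well plates. After 24 h attachment, the medium was replaced and conjugate or its scrambled-sequence control was added. Plates were incubated 72 h at 37 °C in humidified 5% CO2, and proliferation was read by XTT assay per the kit instructions.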

[2] = tested on: normal uterus human fibroblast cells produced from a patient (Nf08 uterus); assay: XTT cell viability assay, Nf08 uterus; conditions: 1 μM, 72 h, 37 °C, triplicates in 96-well plates, Figure S9
Procedure, shortened: as §1

[3] = tested on: miR-155; assay: miR-155 expression by quantitative RT-PCR after PNA conjugate treatment; conditions: U87MG cells, 0.5 μM PNA conjugate, 24 h, 37 °C, qRT-PCR in triplicates
Procedure, shortened: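 U87MG cells were treated with 0.5 μM conjugate or its scrambled-sequence control for 24 h at 37 °C. Total microRNA was isolated, and cDNA was synthesised from 1 μg RNA. miR-155 was quantified by SYBR Green real-time PCR with miR-155-specific primers, in triplicate.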

[4] = tested on: U87MG glioblastoma cells; assay: XTT cell viability assay, U87MG; conditions: 1 μM, 72 h, 37 °C, triplicates in 96-well plates
Procedure, shortened: as §1

[5] = tested on: U87MG glioblastoma cells; assay: Colony formation; conditions: 1.0 μM for 24 h, colonies counted after 2 weeks, triplicates
Procedure, shortened: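 U87MG cells in DMEM with 10% FCS were treated for 24 h with 1.0 μM conjugate or its scrambled-sequence control. Cells were then seeded at 1000 and 500 per well in triplicate six-well plates. After 14 days, colonies were fixed with 2.5% glutaraldehyde for 10 min, stained with 1% methylene blue and counted. Colony numbers were taken from the triplicate plates.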

[6] = tested on: U87MG cells; assay: FACS analysis of FITC-labeled PNA conjugate uptake; conditions: 0.5 μM, 2 h
Procedure, shortened: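 U87MG cells were seeded at 2.0×10^5 per well and left to adhere overnight. They were given 0.5 μM FITC-labelled conjugate in DMEM with 10% FCS for 2 h at 37 °C, either alone, with 10 mM NaN3 plus 10 mM 2-deoxy-D-glucose, or held at 4 °C. Cells were PBS-washed, trypsinised, pelleted, resuspended in cold PBS and filtered. Flow cytometry used 488 nm excitation, gated on untreated cells, and gave the % FITC-positive cells. Each condition was run in two repeats.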

[7] = tested on: U87MG glioblastoma cells; assay: Confocal colocalization with Lyso-Tracker Red and Hoechst; conditions: 0.5 μM, 3 h, 37 °C, Lyso-Tracker Red and Hoechst staining
Procedure, shortened: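 U87MG cells were plated 12 h beforehand on glass chamber slides and grown to 70–80% confluence. They were given 0.5 μM FITC-labelled conjugate in fresh complete medium for 3 h at 37 °C under 5% CO2, then washed twice with PBS. Staining was 50 nM LysoTracker Red for 20–30 min at 37 °C, PBS washes, then 0.01 mM Hoechst for 15 min. Cells were fixed in 4% formaldehyde and imaged by confocal laser scanning microscopy.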

“5′-ACCCAATCGTCAGATTCCATATA-3′-C9 (head to tail) [C9–PNA-Scr]” was tested, and the “effect on viability of THESCs uterus cells” value [1] was “negligible effects” and the “effect on viability of Nf08 uterus normal human fibroblast cells” value [2] was “negligible effects”.
In the case of “5′-ACCCCTATCACAATTAGCATTAA-3′-C9 (head to tail) [C9–PNA]”, the “decrease in miR-155 in comparison to the scrambled control” value [3] is reported as “over 80%”, the “reduction in cell viability in comparison to the C9–PNA-Scr control” value [4] is reported as greater than 80% and the “effect on viability of THESCs uterus cells” value [1] is reported as “negligible effects”. The “effect on viability of Nf08 uterus normal human fibroblast cells” value [2] was “negligible effects” and the colony formation [5] was “substantial decrease in colony formation”.
In the case of “FITC-Ahx-5′-ACCCCTATCACAATTAGCATTAA-3′-C9 (head to tail) [C9–PNA–FITC]”, the “cellular uptake at 4 °C (ATP depletion) by FACS” value ([6]; 4 °C, versus control at 37 °C, two repeats) is reported as “clear decrease in cellular uptake”, the “cellular uptake with 10 mM NaN3/10 mM 2-deoxy-D-glucose by FACS” value ([6]; 37 °C, versus control without inhibitors, two repeats) is reported as “clear decrease in cellular uptake” and the “cellular localization of FITC-labeled PNA” value [7] is reported as “predominantly found in lysosomes and, to a lesser extent, in nuclei”. The “cellular uptake by confocal microscopy of stained, fixed cells” value [7] was “strong punctate green signals”.
With “FITC-Ahx-5′-ACCCCTATCACAATTAGCATTAA-3′-dK4 [dK4–PNA–FITC]” the “cellular uptake, change in FITC fluorescence by FACS” value ([6]; 37 °C, complete medium, flow cytometry 488 nm) was “almost no change in fluorescence” and the “cellular uptake by confocal microscopy of stained, fixed cells” value [7] was “negligible uptake”.
